Experimental data pooled from the literature.
Protocols differ between the studies behind these lines.
Target: Serine/threonine-protein kinase VRK1 (VRK1, Homo sapiens, UniProt Q99986)
Residues used in one study (Q99986 1-396): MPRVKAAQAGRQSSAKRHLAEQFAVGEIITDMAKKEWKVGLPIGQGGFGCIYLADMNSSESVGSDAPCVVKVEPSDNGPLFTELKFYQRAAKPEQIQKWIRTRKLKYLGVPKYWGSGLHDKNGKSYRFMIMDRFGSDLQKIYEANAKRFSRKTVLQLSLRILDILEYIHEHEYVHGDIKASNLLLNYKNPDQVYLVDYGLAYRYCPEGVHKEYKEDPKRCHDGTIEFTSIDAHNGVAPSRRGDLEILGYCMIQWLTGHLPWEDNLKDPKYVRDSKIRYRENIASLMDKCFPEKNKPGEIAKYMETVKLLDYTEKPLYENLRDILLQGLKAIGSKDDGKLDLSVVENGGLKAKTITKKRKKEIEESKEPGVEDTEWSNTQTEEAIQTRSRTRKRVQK

SMILES | assay | setting | endpoint | result
CC(C)(C)c1nc(-c2cccc(NS(=O)(=O)c3c(F)cccc3F)c2F)c(-c2ccnc(N)n2)s1 | enzyme activity, inhibitor, radiometric | 1 µM | remaining activity | 77%
Cn1c2c(Cl)c(Cl)ccc2c2cn[nH]c(=O)c21 | thermal stability, DSF | 10 µM | ΔTm | 0 °C
O=C(Nc1cnn(-c2csc(C(=O)NC3COC3)c2)c1)Nc1c(F)cccc1Cl | enzyme activity, inhibitor | 5 µM | remaining activity | 91.9%
COc1cc(Cl)c(C(=O)N[C@@H](CN[C@H]2CC[C@@H](N)CC2)Cc2ccc(C#N)cc2)cc1-c1ccc(CN[C@H](C)c2ccc(C)cc2)o1 | enzyme activity, inhibitor | 1 µM | remaining activity | 93%
O=C1Nc2ccc(Cl)cc2C1=Cc1cc(Cl)c(O)c(Cl)c1 | cell-free assay | 0.5 µM | remaining signal | 80.6%
N#CC1c2c([nH]c3c(Cl)c(Cl)ccc23)C(=O)NC12CCCCC2 (racemic) | thermal stability, DSF | 10 µM | ΔTm | 0.1 °C
CN1CC(Oc2cnc(C#N)cc2-c2ccn3nc(NC(=O)C4CC4)cc3c2)C1 | enzyme activity, inhibitor | 1 µM | inhibition | -1%
CC(C)(C)c1nc2c(s1)c1nc(N)ncc1c1ccc(NS(=O)(=O)c3c(F)cccc3F)c(F)c12 | enzyme activity, inhibitor, radiometric | 1 µM | remaining activity | 82%
CN1CCC2(CC1)NC(=O)c1c(c3ccc(Cl)c(Cl)c3n1C)C2C#N (racemic) | thermal stability, DSF | 10 µM | ΔTm | 0 °C
CC(C)(O)[C@H]1CC[C@H](Nc2ccc3ncc(-c4cccc(C(F)(F)F)c4)n3n2)CC1 | enzyme activity, inhibitor | 1 µM | remaining activity | 74.9%
O=C(Nc1cnn(-c2csc(C(=O)NC3COC3)c2)c1)Nc1ccccc1Cl | enzyme activity, inhibitor | 5 µM | remaining activity | 109%
